Screens as filed in PubChem BioAssay.
Most compounds without a hit are left out; they make up all but 3.4% or so of the library.
CHRM1 PAM: human M1 muscarinic receptor positive allosteric modulators, primary screen, CHO-K1 cells, Fluo-8 calcium fluorescence, 1536-well; 360,000 tested, 0.088% active; AID 588819, 2011; Muscarinic acetylcholine receptor M1 (Homo sapiens), P11229; activation, % at 3 µM; CHO-K1 hM1, ACh EC20; 0% = ACh EC20, 100% = maximal ACh; in the data active means activation above about 19%, passing the limit was not always enough
M1 antag: human M1 muscarinic receptor antagonists, primary screen, CHO-K1 cells, Fluo-8 calcium fluorescence, 1536-well; CHO-K1 hM1, ACh EC80 antagonist; Muscarinic acetylcholine receptor M1 (Homo sapiens), P11229; inhibition, % at 3 µM; 360,000 tested, 1.3% active;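 active means percent inhibition above its own plate's cutoff, namely the mean of that plate's compound wells plus 3 SD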;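 further: peak over basal fluorescence ratio during 140 s after agonist addition; 0% = ACh EC80 plus DMSO and 100% = DMSO alone without agonist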
TAAR1 antag: human TAAR1 antagonists, primary screen, Fluo-8 calcium fluorescence, CHO RD-HGA16 cells; inhibition, % at 3 µM; Trace amine-associated receptor 1 (Homo sapiens), Q96RJ0; 360,000 tested, 1.5% active; AID 624466, 2012; antagonist;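 active means inhibition above a per-plate cutoff, the mean inhibition of test compounds on that plate plus 3 SD, cut at about 49% in these data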;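 further: 0% = DMSO plus EC80 beta-PEA response and 100% = DMSO alone without agonist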
Target sequence (Q96RJ0 whole entry, looked up): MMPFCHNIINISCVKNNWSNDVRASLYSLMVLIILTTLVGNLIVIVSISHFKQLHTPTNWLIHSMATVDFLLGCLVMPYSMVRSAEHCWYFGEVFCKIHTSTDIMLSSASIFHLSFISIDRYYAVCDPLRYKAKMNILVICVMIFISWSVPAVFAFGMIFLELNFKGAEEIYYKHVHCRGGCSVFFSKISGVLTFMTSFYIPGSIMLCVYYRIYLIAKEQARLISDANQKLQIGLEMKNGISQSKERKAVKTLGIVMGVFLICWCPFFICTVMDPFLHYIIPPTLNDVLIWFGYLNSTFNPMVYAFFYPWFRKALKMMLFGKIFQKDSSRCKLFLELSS
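Material: CHO RD-HGA16 cells bearing hTAAR1; compound dosing: one-point dosing, 3 µM nominal final; schedule: dye loading 75 min at 37 °C, then 30 min room temperature; measured by: calcium fluorescence with Fluo-8; control set: vehicle and agonist controls; replication: n of 1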
CHRM1 agonist: human M1 muscarinic receptor agonists, primary screen, Fluo-8 calcium fluorescence, CHO-K1 cells, HTS. Muscarinic acetylcholine receptor M1 (Homo sapiens), P11229. CHO-K1 hM1, agonist mode; 0% DMSO, 100% acetylcholine EC100. activation, % at 3 µM. 360,000 tested, 0.33% active;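 active means activation above the run's mean compound activation plus 3 SD, cut at about 16% in these data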;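 further: peak over basal fluorescence ratio within a 140 s kinetic read after compound addition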
TAAR1 ag: human TAAR1 agonists, primary screen, Fluo-8 calcium fluorescence, CHO RD-HGA16 cells | Trace amine-associated receptor 1 (Homo sapiens), Q96RJ0 | vehicle wells 0%, saturating PEA agonist 100% | activation, % at 3 µM | 360,000 tested, 0.99% active | AID 624467, 2012;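 active means activation above the mean activation of all test compounds in the run plus 3 SD, cut at about 38% in these data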
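Assay system – CHO-derived RD-HGA16 cells with stable Gα16 and human TAAR1 · Compound dosing – one-point dosing at 3 µM (nominal) · Incubation – 17-24 h seeding, 75 min 37 °C dye, 30 min RT · Measured by – kinetic Fluo-8 calcium fluorescence · Control set – DMSO vehicle as 0%, PEA at EC100 as 100% · Repeats – single well for each compound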
TAAR1 nonsel count: nonselective antagonists in TAAR1 counter-screen cells, counter-screen for hTAAR1 antagonist project, cell-based, fluorescence, calcium; shares compounds with TAAR1 antag; counterscreen cell line, antagonist mode; inhibition, % at 3 µM; 2,400 tested, 77% active; AID 651780, 2012; in the data active means inhibition above about 22%;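 further: CHO-Ga16 host cells stimulated with ATP at an EC80 level; 0% = agonist EC80 plus vehicle and 100% = vehicle without agonist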
TAAR1 ant conf: human TAAR1 antagonists, retest of hits, confirmation, cell-based, fluorescence; shares compounds with TAAR1 antag; TAAR1-expressing cells, fluorescence antagonist read-out; inhibition, % at 3 µM; 2,400 tested, 40% active; in the data active means inhibition above about 49%;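 further: CHO-Ga16 host cells challenged with agonist PEA near its EC80; 0% = agonist at EC80 plus vehicle and 100% = vehicle with no agonist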
Ga16 ag counter: calcium activation in Ga16-expressing cells, counter-screen for TAAR1 antagonist project, cell-based, fluorescence; activation, % at 3 µM; shares compounds with TAAR1 antag; 2,400 tested, 18% active; agonist counterscreen; AID 651953, 2012; in the data active means activation above about 12%;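 further: 0% = vehicle wells and 100% = saturating stimulus response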
TAAR1 ag count: TAAR1 activation by candidate antagonists – cell-based, fluorescence, counter-screen for TAAR1 antagonist project; shares compounds with TAAR1 antag; hTAAR1 cell line, agonist mode; activation, % at 3 µM; 2,400 tested, 2% active; AID 651955, 2012; in the data active means activation above about 37%;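 further: CHO cells stably expressing TAAR1 with calcium dye readout; 0% = DMSO vehicle and 100% = full agonist response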
Starred values were filed as active, the others as inactive.

Screening CCCCCCC(=O)N(O)C1CC(=O)N(c2ccc(Br)cc2)C1=O (stereo unspecified) returned CHRM1 PAM 3, M1 antag 2, TAAR1 antag 106*, CHRM1 agonist -3, TAAR1 ag -4, TAAR1 nonsel count 12, TAAR1 ant conf 13, Ga16 ag counter 2 and TAAR1 ag count 1.
`COC(=O)c1ccc(/C=N/OCC(=O)NC2CCCCCCC2)cc1` gave CHRM1 PAM 5, M1 antag -10, TAAR1 antag 13, CHRM1 agonist -4 and TAAR1 ag 8.
Screening O=C(NCCN1CCOCC1)c1ccc(N2CCCC2)c([N+](=O)[O-])c1 returned CHRM1 PAM 3, M1 antag 6, TAAR1 antag -6, CHRM1 agonist -5 and TAAR1 ag 0.
CC1CC2(CC(CN(C3CCCCC3)C3CCCCC3)OC2=O)C(=O)O1 (stereo unspecified) was read as CHRM1 PAM 5, M1 antag -7 and CHRM1 agonist -12.
Screening O=c1c2ccccc2nc(COc2ccccc2)n1/N=C/c1ccc(O)cc1O returned CHRM1 PAM -11, M1 antag 19, TAAR1 antag 79*, CHRM1 agonist -1, TAAR1 ag 12, TAAR1 nonsel count 32*, TAAR1 ant conf 61*, Ga16 ag counter 8 and TAAR1 ag count 8.
`O=c1cc(CN2CCN(c3ccc(Cl)c(Cl)c3)CC2)c2c(ccc3ccccc32)o1` gave CHRM1 PAM 7, M1 antag -9, TAAR1 antag -23, CHRM1 agonist -4 and TAAR1 ag 3.
`CCN(CC)c1ccc(S(=O)(=O)N2CCOCC2)cc1NC(=O)COC(=O)/C=C/c1ccccc1` gave CHRM1 PAM -13, M1 antag 32*, TAAR1 antag 70*, CHRM1 agonist -1, TAAR1 ag 17, TAAR1 nonsel count 31*, TAAR1 ant conf 48, Ga16 ag counter 7 and TAAR1 ag count 5.
For Cc1ccccc1S(=O)(=O)N(C)C[C@H]1OCc2cnnn2CCCC(=O)N([C@H](C)CO)C[C@@H]1C the results were TAAR1 antag -7 and TAAR1 ag 1.
Cn1cc(C(=O)NCCN2CCN(c3cccc(Cl)c3)CC2)c2c3ccccc3n(C)c2c1=O was read as CHRM1 PAM -9, M1 antag 26, TAAR1 antag 56*, CHRM1 agonist -1, TAAR1 ag 25, TAAR1 nonsel count 29*, TAAR1 ant conf 43, Ga16 ag counter 6 and TAAR1 ag count 6.
Screening CN(C)CCOC(c1ccc(Cl)cc1)c1ccccn1 (stereo unspecified) returned CHRM1 PAM -24, M1 antag 42, TAAR1 antag -10, CHRM1 agonist -8 and TAAR1 ag 6.
COc1ccc(C(=O)NCCc2c[nH]c3ccccc23)cc1[N+](=O)[O-] was read as CHRM1 PAM 5, M1 antag -1, TAAR1 antag 63*, CHRM1 agonist -2, TAAR1 ag 15, TAAR1 nonsel count 27*, TAAR1 ant conf 48, Ga16 ag counter 11 and TAAR1 ag count 9.
Screening CCC(C)Sc1cccc(-c2nc3ccc(Cl)cn3c2NCc2ccccc2)c1 (stereo unspecified) returned CHRM1 PAM -2, M1 antag 12 and CHRM1 agonist -4.
O=C(Nc1ccccc1)c1cccc(N2C(=O)C3C4CC(C(Br)C4Br)C3C2=O)c1 (stereo unspecified) was read as CHRM1 PAM 0, M1 antag 16, TAAR1 antag 72*, CHRM1 agonist 3, TAAR1 ag 24, TAAR1 nonsel count 38*, TAAR1 ant conf 64*, Ga16 ag counter 19* and TAAR1 ag count 22.
Clc1cccc(CNc2ccn3nc(-c4ccc(OCCN5CCOCC5)cc4)cc3n2)c1 was read as CHRM1 PAM -4, M1 antag 12, TAAR1 antag 69*, CHRM1 agonist -3, TAAR1 ag 33, TAAR1 nonsel count 44*, TAAR1 ant conf 71*, Ga16 ag counter 23* and TAAR1 ag count 23.
Screening Cc1cccn2c(=O)c3cc(C#N)c(=NC(=O)c4cccs4)n(CCCOC(C)C)c3nc12 returned CHRM1 PAM -3, M1 antag 16, TAAR1 antag 67*, CHRM1 agonist -4, TAAR1 ag 14, TAAR1 nonsel count 24*, TAAR1 ant conf 48, Ga16 ag counter 9 and TAAR1 ag count 8.
Cc1ccccc1C(=O)NNC(=O)c1cc(S(=O)(=O)N2CCOCC2)ccc1C was read as CHRM1 PAM 11, M1 antag -3, TAAR1 antag 2, CHRM1 agonist 2 and TAAR1 ag -1.
Screening O=C(O)Cn1c(=O)c2c3c(sc2n(Cc2ccc(F)cc2)c1=O)CCCC3 returned CHRM1 PAM 14, M1 antag -19, TAAR1 antag 16, CHRM1 agonist 1 and TAAR1 ag 2.
Screening COc1cc(/C=N/NC(=O)c2cc(-c3ccccc3OC(C)C)nc3ccccc23)ccc1O returned CHRM1 PAM -4, M1 antag 15, TAAR1 antag 57*, CHRM1 agonist -7, TAAR1 ag 8, TAAR1 nonsel count 13, TAAR1 ant conf 42, Ga16 ag counter 9 and TAAR1 ag count 13.
`COC(=O)C1=C(C)N(Cc2ccccc2C(F)(F)F)C(=NCc2ccc(C(F)(F)F)cc2)NC1c1ccc(Cl)cc1` (stereo unspecified) gave TAAR1 antag 7 and TAAR1 ag 2.
CCOC1=C(C#N)CC2(CC1)c1ccccc1-c1ccccc12 was read as CHRM1 PAM -12, M1 antag 26, TAAR1 antag 71*, CHRM1 agonist 0, TAAR1 ag 3, TAAR1 nonsel count 24*, TAAR1 ant conf 41, Ga16 ag counter 5 and TAAR1 ag count 7.
